Source: PMC8317200 (Journal of medicinal chemistry, 2020)
Residues, ends and D or L forms follow the SMILES beside them. *: point of attachment. Adamantane1carbonyl = O=C(C12CC3CC(CC(C3)C1)C2)*; OtBu = CC(C)(C)O*; OAll = C=CCO*; OPr = CCCO*

T1: FGF14 (Homo sapiens, UniProt Q92915)
T1 sequence (Q92915 64-252 isoform Q92915-2): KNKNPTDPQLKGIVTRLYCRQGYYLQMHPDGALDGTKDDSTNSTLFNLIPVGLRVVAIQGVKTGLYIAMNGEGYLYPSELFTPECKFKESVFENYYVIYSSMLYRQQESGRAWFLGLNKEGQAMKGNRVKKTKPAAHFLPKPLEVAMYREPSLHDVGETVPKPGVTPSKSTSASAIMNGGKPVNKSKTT

B1: Nav1.6 C-terminal tail, aa 1767–1912 (domain or fragment, human, UniProt Q9UQD0-1 1767-1912, looked up)
chain: ENFSVATEESADPLSEDDFETFYEIWEKFDPDATQFIEYCKLADFADALEHPLRVPKPNTIELIAMDLPMVSGDRIHCLDILFAFTKRVLGDSGELDILRQQMEERFVASNPSKVSYEPITTTLRRKQEEVSAVVLQRAYRGHLAR
B2: fibroblast growth factor 14 (FGF14), aa 64–252 (domain or fragment, human, UniProt Q92915-2 64-252, looked up)
chain: T1 sequence (Q92915 64-252 isoform Q92915-2)
B3: FGF14: purified recombinant human fibroblast growth factor 14 protein flown over Nav1.6 C-terminal tail in SPR (protein)
chain: T1 sequence (Q92915 64-252 isoform Q92915-2)
modifications: left off: His6, N-terminal, state not stated

Experiments:
FGF14 = target: T1, FGF14; assay: Surface plasmon resonance; format: binding; conditions: for koff: read-out: koff FGF14; for kon: read-out: kon FGF14
Nav1.1 channels = Nav1.1 channels (Homo sapiens, UniProt P35498); assay: Whole-cell patch-clamp electrophysiology in HEK-Nav1.1 cells; format: cell-based
Nav1.6 C-terminal tail = Nav1.6 C-terminal tail (Homo sapiens, UniProt Q9UQD0); assay: Surface plasmon resonance; format: binding; conditions: for koff: read-out: koff Nav1.6 C-terminal tail; for kon: read-out: kon Nav1.6 C-terminal tail
Nav1.2 channels = Nav1.2 channels (Homo sapiens, UniProt Q99250); assay: Whole-cell patch-clamp electrophysiology in HEK-Nav1.2 cells; format: cell-based
Nav1.2 channels, sequence (Q99250 whole entry): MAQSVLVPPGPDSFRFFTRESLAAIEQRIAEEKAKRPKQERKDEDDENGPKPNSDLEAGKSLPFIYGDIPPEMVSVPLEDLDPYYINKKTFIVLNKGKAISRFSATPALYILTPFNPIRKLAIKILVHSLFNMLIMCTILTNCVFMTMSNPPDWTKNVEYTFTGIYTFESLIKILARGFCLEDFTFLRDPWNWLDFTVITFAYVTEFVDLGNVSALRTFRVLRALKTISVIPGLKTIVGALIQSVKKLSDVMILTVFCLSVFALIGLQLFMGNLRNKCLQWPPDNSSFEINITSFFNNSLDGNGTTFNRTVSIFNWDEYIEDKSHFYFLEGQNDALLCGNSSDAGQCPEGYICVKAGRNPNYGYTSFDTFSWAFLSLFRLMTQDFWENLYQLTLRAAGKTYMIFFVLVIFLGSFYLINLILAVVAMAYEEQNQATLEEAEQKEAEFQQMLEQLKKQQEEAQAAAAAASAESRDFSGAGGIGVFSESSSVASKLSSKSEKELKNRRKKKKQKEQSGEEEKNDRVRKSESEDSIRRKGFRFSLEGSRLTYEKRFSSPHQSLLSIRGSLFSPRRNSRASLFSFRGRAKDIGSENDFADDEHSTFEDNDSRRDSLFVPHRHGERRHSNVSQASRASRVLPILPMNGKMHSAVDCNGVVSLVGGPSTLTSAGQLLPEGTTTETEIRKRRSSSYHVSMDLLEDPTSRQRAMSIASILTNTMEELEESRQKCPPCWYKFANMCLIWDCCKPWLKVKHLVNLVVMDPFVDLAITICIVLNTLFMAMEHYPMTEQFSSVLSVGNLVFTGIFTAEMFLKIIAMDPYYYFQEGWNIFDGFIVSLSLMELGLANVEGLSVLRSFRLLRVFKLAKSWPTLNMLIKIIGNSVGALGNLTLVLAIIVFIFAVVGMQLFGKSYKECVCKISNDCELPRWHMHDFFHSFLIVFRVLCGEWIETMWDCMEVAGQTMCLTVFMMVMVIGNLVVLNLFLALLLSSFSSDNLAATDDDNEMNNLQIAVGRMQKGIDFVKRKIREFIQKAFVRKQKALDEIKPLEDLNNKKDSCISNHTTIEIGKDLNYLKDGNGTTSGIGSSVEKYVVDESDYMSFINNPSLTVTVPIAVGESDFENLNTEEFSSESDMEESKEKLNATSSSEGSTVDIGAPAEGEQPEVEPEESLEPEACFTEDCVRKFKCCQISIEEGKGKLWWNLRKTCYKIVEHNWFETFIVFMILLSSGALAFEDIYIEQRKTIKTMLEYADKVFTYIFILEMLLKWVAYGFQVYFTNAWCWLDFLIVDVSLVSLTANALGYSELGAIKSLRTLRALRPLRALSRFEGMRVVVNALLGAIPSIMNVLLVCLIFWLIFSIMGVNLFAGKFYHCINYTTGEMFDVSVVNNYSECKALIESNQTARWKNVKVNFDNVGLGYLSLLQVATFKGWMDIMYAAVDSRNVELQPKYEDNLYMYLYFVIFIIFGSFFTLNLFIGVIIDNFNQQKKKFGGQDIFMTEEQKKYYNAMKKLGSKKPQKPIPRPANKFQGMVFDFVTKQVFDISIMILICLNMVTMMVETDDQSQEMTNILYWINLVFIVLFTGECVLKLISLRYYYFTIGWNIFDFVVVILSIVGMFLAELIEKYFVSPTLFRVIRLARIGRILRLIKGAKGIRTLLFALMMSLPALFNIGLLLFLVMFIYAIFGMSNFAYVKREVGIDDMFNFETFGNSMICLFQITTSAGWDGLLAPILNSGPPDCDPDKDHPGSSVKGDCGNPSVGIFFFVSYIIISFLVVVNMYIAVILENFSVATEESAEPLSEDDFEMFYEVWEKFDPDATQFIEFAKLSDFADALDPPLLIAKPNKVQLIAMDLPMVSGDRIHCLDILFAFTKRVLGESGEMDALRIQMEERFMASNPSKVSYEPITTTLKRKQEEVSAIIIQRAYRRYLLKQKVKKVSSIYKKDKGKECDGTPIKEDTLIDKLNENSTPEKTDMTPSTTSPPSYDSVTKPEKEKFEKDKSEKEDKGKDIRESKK

[1] = target: human Nav1.6 (HEK-Nav1.6) channels (Homo sapiens, UniProt Q9UQD0); format: cell-based; conditions: 30 μM; absence of FGF14
human Nav1.6 (HEK-Nav1.6) channels, sequence (Q9UQD0 whole entry): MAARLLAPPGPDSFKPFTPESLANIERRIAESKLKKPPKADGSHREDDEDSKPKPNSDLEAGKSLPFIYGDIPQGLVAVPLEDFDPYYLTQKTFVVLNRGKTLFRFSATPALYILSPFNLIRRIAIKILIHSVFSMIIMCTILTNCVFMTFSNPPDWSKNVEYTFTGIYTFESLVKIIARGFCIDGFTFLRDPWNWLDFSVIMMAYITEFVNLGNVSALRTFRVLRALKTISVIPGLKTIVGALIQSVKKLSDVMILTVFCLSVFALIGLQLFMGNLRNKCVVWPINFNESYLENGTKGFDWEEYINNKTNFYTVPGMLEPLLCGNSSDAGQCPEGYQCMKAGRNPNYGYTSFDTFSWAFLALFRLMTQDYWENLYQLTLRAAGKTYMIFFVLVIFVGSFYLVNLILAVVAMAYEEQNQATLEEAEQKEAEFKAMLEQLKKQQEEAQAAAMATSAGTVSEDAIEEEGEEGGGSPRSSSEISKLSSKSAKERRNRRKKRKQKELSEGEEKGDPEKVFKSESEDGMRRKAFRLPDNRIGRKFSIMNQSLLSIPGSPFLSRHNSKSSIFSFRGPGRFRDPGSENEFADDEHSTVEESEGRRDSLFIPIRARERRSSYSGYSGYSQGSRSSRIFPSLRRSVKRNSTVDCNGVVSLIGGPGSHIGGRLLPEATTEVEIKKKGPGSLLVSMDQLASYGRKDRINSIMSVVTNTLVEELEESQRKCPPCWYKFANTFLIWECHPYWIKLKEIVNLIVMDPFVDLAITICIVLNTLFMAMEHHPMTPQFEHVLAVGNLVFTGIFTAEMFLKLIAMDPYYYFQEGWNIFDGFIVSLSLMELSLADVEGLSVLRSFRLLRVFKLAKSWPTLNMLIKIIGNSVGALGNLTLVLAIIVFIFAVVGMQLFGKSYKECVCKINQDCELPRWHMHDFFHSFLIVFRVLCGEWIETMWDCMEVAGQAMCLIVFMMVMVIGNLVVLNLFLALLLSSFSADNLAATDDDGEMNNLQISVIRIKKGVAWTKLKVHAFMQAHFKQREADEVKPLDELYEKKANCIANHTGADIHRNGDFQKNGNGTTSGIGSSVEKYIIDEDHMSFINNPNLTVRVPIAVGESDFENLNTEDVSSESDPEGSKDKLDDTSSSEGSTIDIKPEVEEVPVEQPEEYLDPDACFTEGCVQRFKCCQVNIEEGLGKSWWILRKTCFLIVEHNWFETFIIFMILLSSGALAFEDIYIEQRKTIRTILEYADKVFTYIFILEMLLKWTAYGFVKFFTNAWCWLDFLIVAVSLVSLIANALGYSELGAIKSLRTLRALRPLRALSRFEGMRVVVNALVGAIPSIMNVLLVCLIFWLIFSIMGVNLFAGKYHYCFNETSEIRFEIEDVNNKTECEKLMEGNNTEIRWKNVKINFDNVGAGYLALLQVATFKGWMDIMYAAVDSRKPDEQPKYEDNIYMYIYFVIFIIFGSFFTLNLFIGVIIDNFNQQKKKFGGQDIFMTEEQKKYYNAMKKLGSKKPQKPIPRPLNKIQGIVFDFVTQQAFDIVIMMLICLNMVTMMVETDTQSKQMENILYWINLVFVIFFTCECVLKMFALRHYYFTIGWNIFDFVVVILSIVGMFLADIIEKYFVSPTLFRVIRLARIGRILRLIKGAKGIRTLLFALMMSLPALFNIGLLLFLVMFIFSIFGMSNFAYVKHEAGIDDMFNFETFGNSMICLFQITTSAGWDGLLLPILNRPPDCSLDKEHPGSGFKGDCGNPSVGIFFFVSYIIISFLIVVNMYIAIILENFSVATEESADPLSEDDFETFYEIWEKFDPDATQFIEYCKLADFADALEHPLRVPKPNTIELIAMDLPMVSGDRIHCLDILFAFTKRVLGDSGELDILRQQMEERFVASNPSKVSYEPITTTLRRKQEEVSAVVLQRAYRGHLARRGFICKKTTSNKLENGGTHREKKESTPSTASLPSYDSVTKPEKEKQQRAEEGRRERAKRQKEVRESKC
Summary of the method: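 HEK293 cells stably expressing human Nav1.6 were kept under 500 μg/mL G418 with no FGF14 transfection. They were washed and re-plated at very low density onto glass coverslips, and the test compound was applied at 30 μM. Whole-cell patch clamp used extracellular solution (mM): 140 NaCl, 3 KCl, 1 MgCl2, 1 CaCl2, 10 HEPES, 10 glucose.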

[2] = target: B2; assay: SPR
[3] = target: B1; assay: SPR
FGF14:Nav1.6 = FGF14:Nav1.6 (Homo sapiens, UniProt Q92915+Q9UQD0); assay: SPR of FGF14 binding to Nav1.6 C-terminal tail, alone or in complex with 21a; conditions: FGF14 alone
Summary of the method: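 Recombinant human Nav1.6 C-terminal tail (aa 1763–1976, His-tagged, E. coli-expressed, purified by column chromatography) amine-coupled to a CM5 chip (934 RU). FGF14 at 15.6–1500 nM, complexed with 2.1% DMSO alone, was flowed over the chip at 25 °C and 50 μL/min. Injection 120 s, dissociation 150 s, then regeneration (600 mM NaCl, 5% DMSO). kon and koff came from a Langmuir 1:1 fit.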

Row | Molecule | koff (FGF14) [s⁻¹] | kon (FGF14) [M⁻¹ s⁻¹] | Binding to Nav1.6 C-terminal tail by SPR (in words) (Nav1.6 C-terminal tail) | koff (Nav1.6 C-terminal tail) [s⁻¹] | kon (Nav1.6 C-terminal tail) [M⁻¹ s⁻¹] | also measured
1 | COC(=O)[C@@H](NC(=O)[C@H](CCC(=O)OC(C)(C)C)NC(=O)[C@H](CC(C)C)NC(=O)[C@@H]1CCCN1C(=O)C12CC3CC(CC(C3)C1)C2)C(C)C [Compound 21a, tert-Butyl (S)-4-((S)-2-((S)-1-((3S,5S,7S)-adamantane-1-carbonyl)pyrrolidine-2-carboxamido)-4-methylpentanamido)-5-(((S)-1-methoxy-3-methyl-1-oxobutan-2-yl)amino)-5-oxopentanoate] (Adamantane1carbonyl-PLE(OtBu)V-OMe) | 0.00933 | 4660 | appreciable binding | 0.00357 | 62300 | Changes in the kinetic properties of Nav1.1 channels (Nav1.1 channels): no changes; Changes in the kinetic properties of Nav1.2 channels (Nav1.2 channels): no changes
2 | CCCOC(=O)[C@@H](NC(=O)[C@H](CCC(=O)OC(C)(C)C)NC(=O)[C@H](CC(C)C)NC(=O)[C@@H]1CCCN1C(=O)C12CC3CC(CC(C3)C1)C2)C(C)C [Compound 23g, tert-Butyl (4S)-4-((2S)-2-((2S)-1-((1R,3R)-adamantane-1-carbonyl)pyrrolidine-2-carboxamido)-4-methylpentanamido)-5-(((S)-3-methyl-1-oxo-1-propoxybutan-2-yl)amino)-5-oxopentanoate] (Adamantane1carbonyl-PLE(OtBu)V-OPr) | 0.0204 | 289 | appreciable binding | 0.0492 | 340 | –
3 | CCOC(=O)[C@@H](NC(=O)[C@H](CCC(=O)OC(C)(C)C)NC(=O)[C@H](CC(C)C)NC(=O)[C@@H]1CCCN1C(=O)C12CC3CC(CC(C3)C1)C2)C(C)C [Compound 23f, tert-Butyl (4S)-4-((2S)-2-((2S)-1-((1R,3R)-adamantane-1-carbonyl)pyrrolidine-2-carboxamido)-4-methylpentanamido)-5-(((S)-1-ethoxy-3-methyl-1-oxobutan-2-yl)amino)-5-oxopentanoate] (Adamantane1carbonyl-PLE(OtBu)V-OEt) | 0.0205 | 217 | appreciable binding | 0.0122 | 2640 | –
4 | C=CCOC(=O)[C@@H](NC(=O)[C@H](CCC(=O)OC(C)(C)C)NC(=O)[C@H](CC(C)C)NC(=O)[C@@H]1CCCN1C(=O)C12CC3CC(CC(C3)C1)C2)C(C)C [Compound 23a, tert-Butyl (S)-4-((S)-2-((S)-1-((3S,5S,7S)-adamantane-1-carbonyl)pyrrolidine-2-carboxamido)-4-methylpentanamido)-5-(((S)-1-(allyloxy)-3-methyl-1-oxobutan-2-yl)amino)-5-oxopentanoate] (Adamantane1carbonyl-PLE(OtBu)V-OAll) | 0.00932 | 17900 | – | – | – | Effect on Nav1.6-mediated currents [1]: unaffected
5 | B1 | – | – | – | – | – | Kd [2]: 228 ± 57.5 nM; koff [2]: 0.00171 s⁻¹; kon [2]: 21800 M⁻¹ s⁻¹
6 | B2 | – | – | – | – | – | KD with 10 μM 21a [3]: 1420 ± 135 nM
7 | B3 | – | – | – | – | – | koff of FGF14 binding to Nav1.6 C-terminal tail (FGF14:Nav1.6): 0.00171 ± 1.02e-05 s⁻¹; kon of FGF14 binding to Nav1.6 C-terminal tail (FGF14:Nav1.6): 21800 ± 160 M⁻¹ s⁻¹
